Experimental data gathered from unrelated publications.
Protocols differ between the studies behind these lines.
Target: Phosphatidylinositol 4-kinase beta (PI4KB, Homo sapiens, UniProt Q9UBF8)

C[C@@H](c1ccc(-n2cnc3c(N)ncnc32)cc1)N1CCc2nn(C)c(Cc3ccccc3)c2C1=O  remaining binding (binding; competition with immobilised ligand; 0.1 µM): 42%
CNC(=O)[C@@H]1CC[C@@H](n2c(-c3ccc4cnccc4c3)nc3ccc(C(=O)NCc4cccc(C(N)=O)c4)cc32)C1  remaining binding (binding; competition with immobilised ligand; 1 µM): 96%
COc1ccnn2ncc(-c3ccnc(N(C)C)n3)c12  remaining binding (binding; 1 µM): 65%
c1ccc(N2CCN(Cc3nc4ccccc4[nH]3)CC2)nc1  remaining binding (cell-free assay; competition with immobilised ligand; 1 µM): 100%
O=C(NCC1CCOCC1)c1n[nH]cc1NC(=O)c1c(F)cccc1F  remaining binding (binding; competition with immobilised ligand; 1 µM): 92%
Nc1c(C(=O)NCc2ccc(C(=O)NCCCC3CCCCC3)cc2)cnn1-c1ccccc1  remaining binding (cell-free assay; competition with immobilised ligand; 0.1 µM): 100%
Cc1cnc(Nc2ccc(C(=O)N3CCC(N4CCCC4)CC3)cc2)nc1-c1cc2ccccc2s1  remaining binding (binding; competition with immobilised ligand; 1 µM): 77%
Nc1ncc2c(n1)-c1c([nH]c3ccc(C#CC4CC4)cc13)CCCC2  remaining binding (binding; competition with immobilised ligand; 1 µM): 100%
CC(=O)C1=C(C)N(c2cccc(C(F)(F)F)c2)C(=O)N[C@@H]1c1ccc(C#N)nc1  remaining binding (cell-free assay; competition with immobilised ligand; 1 µM): 100%
O=C(NCCCN1CCOCC1)c1ccc(Nc2ncc(Cl)c(-c3ccc(Cl)s3)n2)cc1  remaining binding (binding; competition with immobilised ligand; 1 µM): 100%
Cc1c(C(=O)O)cc(-c2ccc(C3CCNCC3)cc2)c2ccc(-c3ccc(C(F)(F)F)cc3)cc12  remaining binding (cell-free assay; competition with immobilised ligand; 1 µM): 100%
c1cnn2ncc(-c3ccnc(N4CCC45COC5)n3)c2c1  remaining binding (binding; 1 µM): 12%
CNCc1ccccc1-c1csc([C@@H](C)Nc2nc(C)nc3cc(OC)c(OC)cc23)c1  remaining binding (cell-free assay; competition with immobilised ligand; 1 µM): 82%
COc1cnc(Nc2cccc(S(N)(=O)=O)c2)nc1N1CCN(c2ccccc2)CC1  remaining binding (binding; competition with immobilised ligand; 1 µM): 53%
CN(CCCC(F)(F)F)c1nccc(-c2cnn3ncccc23)n1  remaining binding (binding; 1 µM): 100%
O=C(c1ccc(Nc2nccc(-c3cc4ccccc4s3)n2)cc1)N1CCC(N2CCCC2)CC1  remaining binding (binding; competition with immobilised ligand; 1 µM): 58%
N[C@@H]1CCN(c2nccc(-c3cnn4ncccc34)n2)C1  remaining binding (binding; 1 µM): 80%
c1cncc(-c2cccc(Nc3nccc(NC4CCCCC4)n3)c2)c1  remaining binding (binding; competition with immobilised ligand; 10 µM): 1.1%
CN(C)c1nccc(-c2cnn3ncccc23)n1  remaining binding (binding; 1 µM): 58%
COc1ncc2cc3ccccc3nc2c1C#N  remaining binding (cell-free assay; competition with immobilised ligand; 5 µM): 25%
C[C@H]1CCN(c2nccc(-c3cnn4ncccc34)n2)C1  remaining binding (binding; 1 µM): 19%
CN(C)C(=O)Cn1cc(-c2nc([C@@](C)(c3ccc(-c4cnc(N)nc4)cc3)C3CC3)no2)cn1  remaining binding (cell-free assay; competition with immobilised ligand; 1 µM): 92%
